Measured values: ChEMBL document CHEMBL1165943, “Design and synthesis of new anticancer pyrimidines with multiple-kinase inhibitory effect” (Bioorg Med Chem, 2010)

Assays:
Format in all cases: functional
[1] = test system: HL-60(TB); assay: Cytotoxicity against human HL-60(TB) cells assessed as cell growth at 10 uM; conditions: Homo sapiens, HL-60; read-out: Activity
Procedure, shortened: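 Single-concentration 10 µM screen of HL-60(TB) within the 60-line panel, grown in RPMI 1640 with 5% FBS. The drug from DMSO stock is incubated 48 h at 37 °C, settled cells are TCA-fixed and SRB-stained, and absorbance is read at 515 nm. Percent growth is reported, and inhibition % is taken as 100 minus growth %.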

[2] = test system: K562; assay: Cytotoxicity against human K562 cells assessed as cell growth at 10 uM; conditions: Homo sapiens, K562; read-out: Activity
Procedure, shortened: (§1)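 Single-dose screen at 10 μM across the 60-cell-line panel. Cells grown in RPMI 1640 with 5% FBS and 2 mM L-glutamine, seeded at 5,000–40,000 cells/well according to doubling time, and treated 24 h later. Exposure lasted 48 h at 37 °C, 5% CO₂. Adherent cells were fixed with cold TCA, suspension cells were fixed settled, and both were stained with SRB and read at 515 nm. Growth % was recorded, with inhibition % = 100 − growth %.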

[3] = test system: MOLT-4; assay: Cytotoxicity against human MOLT4 cells assessed as cell growth at 10 uM; conditions: Homo sapiens, MOLT-4; read-out: Activity; procedure, shortened: as §1
[4] = test system: SR; assay: Cytotoxicity against human SR cells assessed as cell growth at 10 uM; conditions: Homo sapiens, SR; read-out: Activity; procedure, shortened: as §1
[5] = test system: EKVX; assay: Cytotoxicity against human EKVX cells assessed as cell growth at 10 uM; conditions: Homo sapiens, EKVX; read-out: Activity
Procedure, shortened: (§2)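 Single-concentration screen at 10 μM across the 60-cell-line panel (nine tissue types); growth percentage recorded per cell line, with inhibition taken as 100 minus growth percentage.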

[6] = test system: HOP-62; assay: Cytotoxicity against human HOP62 cells assessed as cell growth at 10 uM; conditions: Homo sapiens, HOP-62; read-out: Activity; procedure, shortened: as §2
[7] = test system: NCI-H322M; assay: Cytotoxicity against human NCI-H322M cells assessed as cell growth at 10 uM; conditions: Homo sapiens, NCI-H322M; read-out: Activity; procedure, shortened: as §1
[8] = test system: NCI-H460; assay: Cytotoxicity against human NCI-H460 cells assessed as cell growth at 10 uM; conditions: Homo sapiens, NCI-H460; read-out: Activity; procedure, shortened: as §1
[9] = test system: NCI-H522; assay: Cytotoxicity against human NCI-H522 cells assessed as cell growth at 10 uM; conditions: Homo sapiens, NCI-H522; read-out: Activity; procedure, shortened: as §1
[10] = test system: HCC 2998; assay: Cytotoxicity against human HCC2998 cells assessed as cell growth at 10 uM; conditions: Homo sapiens, HCC 2998; read-out: Activity; procedure, shortened: as §2
[11] = test system: HCT-116; assay: Cytotoxicity against human HCT116 cells assessed as cell growth at 10 uM; conditions: Homo sapiens, HCT-116; read-out: Activity; procedure, shortened: as §2
[12] = test system: HCT-15; assay: Cytotoxicity against human HCT15 cells assessed as cell growth at 10 uM; conditions: Homo sapiens, HCT-15; read-out: Activity; procedure, shortened: as §2
[13] = test system: HT-29; assay: Cytotoxicity against human HT-29 cells assessed as cell growth at 10 uM; conditions: Homo sapiens, HT-29; read-out: Activity; procedure, shortened: as §2
[14] = test system: KM12; assay: Cytotoxicity against human KM12 cells assessed as cell growth at 10 uM; conditions: Homo sapiens, KM12; read-out: Activity; procedure, shortened: as §1
[15] = test system: SW-620; assay: Cytotoxicity against human SW620 cells assessed as cell growth at 10 uM; conditions: Homo sapiens, SW-620; read-out: Activity; procedure, shortened: as §1
[16] = test system: SF-268; assay: Cytotoxicity against human SF268 cells assessed as cell growth at 10 uM; conditions: Homo sapiens, SF-268; read-out: Activity; procedure, shortened: as §1
[17] = test system: SF-295; assay: Cytotoxicity against human SF295 cells assessed as cell growth at 10 uM; conditions: Homo sapiens, SF-295; read-out: Activity; procedure, shortened: as §1
[18] = test system: SF-539; assay: Cytotoxicity against human SF539 cells assessed as cell growth at 10 uM; conditions: Homo sapiens, SF-539; read-out: Activity; procedure, shortened: as §1
[19] = test system: SNB-75; assay: Cytotoxicity against human SNB75 cells assessed as cell growth at 10 uM; conditions: Homo sapiens, SNB-75; read-out: Activity; procedure, shortened: as §1
[20] = test system: U-251; assay: Cytotoxicity against human U251 cells assessed as cell growth at 10 uM; conditions: Homo sapiens, U-251; read-out: Activity; procedure, shortened: as §1
[21] = test system: Malme-3M; assay: Cytotoxicity against human MALME-3M cells assessed as cell growth at 10 uM; conditions: Homo sapiens, Malme-3M; read-out: Activity; procedure, shortened: as §1
[22] = test system: M14; assay: Cytotoxicity against human M14 cells assessed as cell growth at 10 uM; conditions: Homo sapiens, M14; read-out: Activity; procedure, shortened: as §1
[23] = test system: SK-MEL-2; assay: Cytotoxicity against human SK-MEL-2 cells assessed as cell growth at 10 uM; conditions: Homo sapiens, SK-MEL-2; read-out: Activity; procedure, shortened: as §1
[24] = test system: SK-MEL-28; assay: Cytotoxicity against human SK-MEL-28 cells assessed as cell growth at 10 uM; conditions: Homo sapiens, SK-MEL-28; read-out: Activity; procedure, shortened: as §1
[25] = test system: SK-MEL-5; assay: Cytotoxicity against human SK-MEL-5 cells assessed as cell growth at 10 uM; conditions: Homo sapiens, SK-MEL-5; read-out: Activity; procedure, shortened: as §1
[26] = test system: IGROV-1; assay: Cytotoxicity against human IGROV1 cells assessed as cell growth at 10 uM; conditions: Homo sapiens, IGROV-1; read-out: Activity; procedure, shortened: as §1
[27] = test system: OVCAR-3; assay: Cytotoxicity against human OVCAR-3 cells assessed as cell growth at 10 uM; conditions: Homo sapiens, OVCAR-3; read-out: Activity; procedure, shortened: as §1
[28] = test system: OVCAR-4; assay: Cytotoxicity against human OVCAR4 cells assessed as cell growth at 10 uM; conditions: Homo sapiens, OVCAR-4; read-out: Activity; procedure, shortened: as §1
[29] = test system: OVCAR-8; assay: Cytotoxicity against human OVCAR8 cells assessed as cell growth at 10 uM; conditions: Homo sapiens, OVCAR-8; read-out: Activity; procedure, shortened: as §1
[30] = test system: NCI/ADR-RES; assay: Cytotoxicity against human NCI/ADR-RES cells assessed as cell growth at 10 uM; conditions: Homo sapiens, NCI/ADR-RES; read-out: Activity; procedure, shortened: as §1
[31] = test system: SK-OV-3; assay: Cytotoxicity against human SKOV3 cells assessed as cell growth at 10 uM; conditions: Homo sapiens, SK-OV-3; read-out: Activity; procedure, shortened: as §1
[32] = test system: ACHN; assay: Cytotoxicity against human ACHN cells assessed as cell growth at 10 uM; conditions: Homo sapiens, ACHN; read-out: Activity; procedure, shortened: as §2
[33] = test system: CAKI-1; assay: Cytotoxicity against human Caki1 cells assessed as cell growth at 10 uM; conditions: Homo sapiens, CAKI-1; read-out: Activity; procedure, shortened: as §2
[34] = test system: TK-10; assay: Cytotoxicity against human TK10 cells assessed as cell growth at 10 uM; conditions: Homo sapiens, TK-10; read-out: Activity; procedure, shortened: as §1
[35] = test system: UO-31; assay: Cytotoxicity against human UO31 cells assessed as cell growth at 10 uM; conditions: Homo sapiens, UO-31; read-out: Activity; procedure, shortened: as §1
[36] = test system: DU-145; assay: Cytotoxicity against human DU145 cells assessed as cell growth at 10 uM; conditions: Homo sapiens, DU-145; read-out: Activity; procedure, shortened: as §2
[37] = test system: T47D; assay: Cytotoxicity against human T47D cells assessed as cell growth at 10 uM; conditions: Homo sapiens, T47D; read-out: Activity; procedure, shortened: as §1
[38] = test system: MDA-MB-468; assay: Cytotoxicity against human MDA-MB-468 cells assessed as cell growth at 10 uM; conditions: Homo sapiens, MDA-MB-468; read-out: Activity; procedure, shortened: as §1

Row | Structure (SMILES) | growth at 10 µM [1] | growth at 10 µM [2] | growth at 10 µM [3] | growth at 10 µM [4] | growth at 10 µM [5] | growth at 10 µM [6] | growth at 10 µM [7] | growth at 10 µM [8] | growth at 10 µM [9] | growth at 10 µM [10] | growth at 10 µM [11] | growth at 10 µM [12] | growth at 10 µM [13] | growth at 10 µM [14] | growth at 10 µM [15] | growth at 10 µM [16] | growth at 10 µM [17] | growth at 10 µM [18] | growth at 10 µM [19] | growth at 10 µM [20] | other results
1 | FC(F)(F)c1cc(Nc2nccc(-c3ccc(Nc4ccccc4)nc3)n2)cc(C(F)(F)F)c1 | 105% | 92.9% | 87.6% | 90% | 108% | 94% | 96.6% | 109% | 96.5% | 100% | 108% | 97.4% | 99.8% | 112% | 101% | 107% | 112% | 94.9% | 86.5% | 104% | growth at 10 µM [21]: 117%; growth at 10 µM [22]: 111%; growth at 10 µM [23]: 92.1%; growth at 10 µM [24]: 110%; growth at 10 µM [25]: 99.1%; growth at 10 µM [26]: 102%; growth at 10 µM [27]: 119%; growth at 10 µM [28]: 105%; growth at 10 µM [29]: 97.2%; growth at 10 µM [30]: 102%; growth at 10 µM [31]: 89.9%; growth at 10 µM [32]: 91.3%; growth at 10 µM [33]: 98%; growth at 10 µM [34]: 119%; growth at 10 µM [35]: 79.5%; growth at 10 µM [36]: 111%; growth at 10 µM [37]: 84.5%; growth at 10 µM [38]: 89.6%
2 | O=C(Nc1cc(C(F)(F)F)cc(C(F)(F)F)c1)Nc1nccc(-c2ccc(Nc3ccccc3)nc2)n1 | 99.7% | 93.6% | 96.6% | 84.6% | 134% | 103% | 144% | 103% | 94.3% | 109% | 93.2% | 108% | 94.4% | 117% | 98.8% | 117% | 137% | 96.4% | 90.1% | 113% | growth at 10 µM [21]: 151%; growth at 10 µM [22]: 94.2%; growth at 10 µM [23]: 101%; growth at 10 µM [24]: 99.8%; growth at 10 µM [25]: 107%; growth at 10 µM [26]: 105%; growth at 10 µM [27]: 124%; growth at 10 µM [28]: 114%; growth at 10 µM [29]: 103%; growth at 10 µM [30]: 108%; growth at 10 µM [31]: 83.3%; growth at 10 µM [32]: 93%; growth at 10 µM [33]: 102%; growth at 10 µM [34]: 123%; growth at 10 µM [35]: 91.6%; growth at 10 µM [36]: 126%; growth at 10 µM [37]: 110%; growth at 10 µM [38]: 108%
